Data set [1] relates to 3T3-L1. In words: Lipid lowering activity in mouse 3T3-L1 cells assessed as reduction in adipogenic cocktail-induced triglyceride levels at 5 uM incubated for 6 days by GPO-POD assay relative to control. The class given is functional. Details: scale not given: the % may be the effect or the level left. As to conditions: time 6 day. The method, boiled down:
(§1)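 Confluent 3T3-L1 cells were treated from day 0 in cocktail (IBMX, dexamethasone, insulin) for 3 days, then re-dosed in insulin medium for 3 more days. For dose–response, concentrations were 0–10 µM (0.01, 0.1, 0.3, 1, 3, 10). On day 6, cells were lysed in 0.2% Triton X-100 and TG was measured by GPO-POD and normalized to BCA protein as % of control. EC50 was fitted from the dose–response. N = 4.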

For data set [2], the system named is 3T3-L1. Put plainly: Activation of AMPK pathway in adipogenic cocktail-induced mouse 3T3-L1 cells assessed as decrease in ATP level at 1 uM after 24 hrs. In kind it is cell-based. To be noted: filed as activator. The method, boiled down: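 Confluent 3T3-L1 pre-adipocytes exposed to adipogenic cocktail (0.5 mM IBMX, 100 ng/mL dexamethasone, 2 µg/mL insulin) with compound at 0.3 or 1 µM for 24 h. ATP quantified with a commercial luminescent kit and normalized to protein.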

Data set [3] deals with C2C12. Put plainly: Activation of AMPK pathway in mouse C2C12 cells assessed as increase in glucose uptake at 1 uM after 6 hrs by 2-NBDG/Hoechst 33342 staining based Confocal microscopic method. The class given is cell-based. To be noted: filed as activator. The method, boiled down: (§2)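 C2C12 myoblasts kept in DMEM with 10% FBS and 1% penicillin/streptomycin at 37 °C under 5% CO2.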

For data set [4], the system named is C2C12. In words: Activation of AMPK pathway in mouse C2C12 cells assessed as increase in glucose uptake at 1 uM after 6 hrs in presence of insulin by 2-NBDG/Hoechst 33342 staining based Confocal microscopic method. The class given is cell-based. To be noted: filed as activator. The method, boiled down:
as §2

In data set [5] the test system is 3T3-L1. Put plainly: Activation of AMPK pathway in mouse 3T3-L1 cells assessed as increase in NRF2 mRNA expression at 1 uM after 24 hrs by RT-qPCR analysis. In kind it is cell-based. To be noted: filed as activator. (Real-time PCR tracks product formation cycle by cycle.)
A short description of data set [6]: AUC(0 to t) in Sprague-Dawley rat at 2 mg/kg, iv up to 24 hrs by LC-MS/MS analysis. As to conditions: in vivo.
Data set [7] in a line: AUC(0 to infinity) in Sprague-Dawley rat at 2 mg/kg, iv up to 24 hrs by LC-MS/MS analysis. As to conditions: in vivo.
Data set [8] concerns 3T3-L1. Put plainly: Lipid lowering activity in mouse 3T3-L1 cells assessed as adipogenic cocktail-induced triglyceride levels at 1 uM by GPO-POD assay. In kind it is functional, cell-based. To be noted: time day <=6. Put shortly:
as §1

Data set [9] concerns 3T3-L1. Put plainly: Lipid lowering activity in mouse 3T3-L1 cells assessed as adipogenic cocktail-induced triglyceride levels at 1 uM up to 9 days by GPO-POD assay relative to control. The class given is functional, cell-based. As to conditions: time day <=9. The method, boiled down:
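3T3-L1 cells were differentiated (cocktail on days 0–3, insulin thereafter) with 1 µM compound present during defined windows (days 0–3, 3–6, 6–9, or 0–3/0–6/0–9). TG was measured at day 9 by GPO-POD after Triton X-100 lysis and sonication. TG was normalized to BCA protein and expressed as % of differentiated control.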

The subject of data set [10] is 3T3-L1. Put plainly: Inhibition of mouse 3T3-L1 cells adipocyte differentiation assessed as reduction in adipogenic cocktail-induced ACC protein expression at 0.3 to 1 uM after 6 days by Western blot analysis. The class given is functional, cell-based. As to conditions: dose 0.3-1 µM, time 6.0 day. Put shortly:
(§3)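 3T3-L1 preadipocytes were differentiated with cocktail for 3 days, then insulin medium for 3 days, with compound (0.3 or 1 µM) present throughout. Cells were harvested on day 6 and proteins measured by Western blot, with densitometry normalized to actin.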
Background: In western blotting, separated proteins are transferred to a membrane and probed.

The subject of data set [11] is 3T3-L1. Put plainly: Inhibition of mouse 3T3-L1 cells adipocyte differentiation assessed as reduction in adipogenic cocktail-induced SCD1 protein expression at 0.3 to 1 uM after 6 days by Western blot analysis. To be noted: dose 0.3-1 µM, time 6.0 day. In kind it is functional, cell-based. Put shortly:
as §3

Data set [12] has as its system C2C12. In words: Activation of AMPK pathway in mouse C2C12 cells assessed as increase in glucose uptake at 0.3 to 1 uM after 6 hrs in presence of insulin by 2-NBDG/Hoechst 33342 staining based Confocal microscopic method. The class given is cell-based. To be noted: filed as activator, dose 0.3-1 µM. Put shortly:
as §2

In data set [13] the test system is 3T3-L1. In words: Activation of AMPK pathway in mouse 3T3-L1 cells assessed as increase in ACSL mRNA expression at 0.3 to 1 uM after 24 hrs by RT-qPCR analysis. The class given is cell-based. As to conditions: filed as activator, dose 0.3-1 µM.
The subject of data set [14] is 3T3-L1. Put plainly: Activation of AMPK pathway in mouse 3T3-L1 cells assessed as increase in NRF2 mRNA expression at 0.3 to 1 uM after 24 hrs by RT-qPCR analysis. In kind it is cell-based. As to conditions: filed as activator, dose 0.3-1 µM.
In data set [15] the test system is Mus musculus. Put plainly: Antiobesity activity in high fat diet-induced obese C57BL/6J mouse model assessed as decrease in fat mass at 20 mg/kg, ip administered for every other days for 6 weeks. The class given is functional, organism-based.
Data set [16] can be described thus: AUC(0 to infinity) in Sprague-Dawley rat at 2 mg/kg, iv up to 24 hrs by LC-MS/MS analysis. To be noted: in vivo. The class given is ADME, organism-based. Details: route intravenous, dose 2 mg/kg, time <=24. The method, boiled down: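 Male Sprague-Dawley rats (180-220 g, n = 3) received a single intravenous dose of 2 mg/kg in ethanol/saline (5:95). Blood was sampled at 0, 30 min, 1, 2, 4, 8, 12 and 24 h after dosing and centrifuged to plasma. Plasma drug levels were measured by LC-MS/MS, and pharmacokinetic parameters were calculated from the concentration-time data.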

Data set [17] in a line: Apparent volume of distribution in Sprague-Dawley rat at 2 mg/kg, iv up to 24 hrs by LC-MS/MS analysis. In kind it is ADME, organism-based. To be noted: in vivo, read-out: Vz. The method, boiled down:
(§4)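 Male SD rats (180–220 g, n = 3) received compound in ethanol/saline (5:95), either intravenously at 2 mg/kg or intragastrically at 5 mg/kg. Plasma was sampled at 0, 0.5, 1, 2, 4, 8, 12 and 24 h. Concentrations were measured by LC-MS/MS, and PK parameters were calculated from the concentration–time data.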

Data set [18] can be described thus: Clearance in Sprague-Dawley rat at 2 mg/kg, iv up to 24 hrs by LC-MS/MS analysis. The class given is ADME, organism-based. To be noted: in vivo. The method, boiled down:
as §4

For data set [19], the system named is Mus musculus. In words: Antiobesity activity in high fat diet-induced obese C57BL/6J mouse model assessed as albumin level at 20 mg/kg, ip administered for every other days for 6 weeks by auto-analyzer method (reference value: 38.7 […]). The class given is functional. The method, boiled down: (§5)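 Male C57BL/6J mice (7–8 weeks) fed HFC diet (60% fat, 1% cholesterol) for up to 14 weeks. From week 9, given 20 mg/kg i.p. every other day for 6 weeks in saline with 10% ethanol and 10% castor oil, or vehicle. Body weight and food intake recorded daily. At end, mice fasted 6 h, anesthetized, and blood collected into EDTA. Plasma chemistry run on an auto-analyzer; insulin by ultra-sensitive ELISA.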

The test system of data set [20] is Mus musculus. In words: Antiobesity activity in high fat diet-induced obese C57BL/6J mouse model assessed as glucose level at 20 mg/kg, ip administered for every other days for 6 weeks by auto-analyzer method (reference value: 11.8 +/- 1.3 mM). In kind it is functional. Put shortly:
as §5

Data set [21] has as its system Mus musculus. Put plainly: Antiobesity activity in high fat diet-induced obese C57BL/6J mouse model assessed as cholesterol level at 20 mg/kg, ip administered for every other days for 6 weeks by auto-analyzer method (reference value: 6.2 +/- 0.3 mM). In kind it is functional. Put shortly: as §5
Data set [22] deals with Mus musculus. In words: Antiobesity activity in high fat diet-induced obese C57BL/6J mouse model assessed as ratio of LDL cholesterol level to HDL cholesterol level at 20 mg/kg, ip administered for every other days for 6 weeks by auto-analyzer method (reference value: 0.4 +/- 0.13). The class given is functional.

Active and inactive are the calls of the source. The calls are words filed in the database; no cut-off is given here.

As usually defined, the AUC(0-t) is exposure summed from dosing to a finite time, without extrapolation to infinity. The term AUC(0-inf) denotes total exposure, with the tail of the curve extrapolated. In the case of `CN(C)CCCNc1nc(-c2[nH]c3ccccc3c2C=O)nc2ccccc12`, the Activity in the data set with 3T3-L1 [1] is 89.3%. The outcome with 3T3-L1 [2], in the data set with C2C12 [3], in the data set with C2C12 [4] and in the data set with 3T3-L1 [5] was Active. The AUC(0-t) at 24 h in data set [6] was found to be 635 ng·h/mL. The compound also returned an AUC(0-inf) in data set [7] of 671 ng·h/mL.

A word on the clearance: it is the volume of plasma or blood freed of the substance per unit of time. Regarding `COc1ccc2[nH]c(-c3nc(NCCCCN4CCCC4)c4ccccc4n3)c(C=O)c2c1`, the Activity entry in the data set with 3T3-L1 [8] is “Dose-dependent effect”; with Mus musculus [19], 30.4 g/L; in the data set with Mus musculus [20], 9.3 mM; in the data set with Mus musculus [21], 4.7 mM. The result in the data set with 3T3-L1 [9], in the data set on C2C12 [12], in the data set with 3T3-L1 [13], with 3T3-L1 [14] and in the data set on Mus musculus [15] was Active. Moreover, the inhibition entry in the data set on 3T3-L1 [10] and with 3T3-L1 [11] was “Active” in each case. This compound came in with an AUC(0-inf) in [16] of 314 ng·h/mL. In data set [17], the Vd was 40.7 L/kg. In addition, the clearance in [18] was 107 mL/min/kg. Moreover, the Ratio in the data set on Mus musculus [22] is listed as 0.25.

(Values after ChEMBL document CHEMBL4732044, “Discovery of a promising agent IQZ23 for the treatment of obesity and related metabolic disorders” (Eur J Med Chem, 2020).)
